According to publication PMC8526398 (Bioorganic & medicinal chemistry letters, 2021):

Key:
EGFR/GRB2 PPI = conditions: cited from earlier work
[1] = Parallel artificial membrane permeability assay; format: in vitro ADME; conditions: PAMPA, 1% egg lecithin in n-dodecane
Summary of the method: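 Artificial membrane of 1% egg lecithin in n-dodecane. Test compound at 500 μM added to the donor side; incubated 5 h at room temperature. Compound in the receiving solution quantified by HPLC. Percent transport (%T) and apparent permeability coefficient (Papp, cm·s−1) calculated from previously reported equations; values given with SD.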

[2] = biological target: full-length human GRB2 (EGFR/GRB2 PPI) (Homo sapiens, UniProt P62993); format: binding
Sequence of full-length human GRB2 (EGFR/GRB2 PPI) (P62993 whole entry): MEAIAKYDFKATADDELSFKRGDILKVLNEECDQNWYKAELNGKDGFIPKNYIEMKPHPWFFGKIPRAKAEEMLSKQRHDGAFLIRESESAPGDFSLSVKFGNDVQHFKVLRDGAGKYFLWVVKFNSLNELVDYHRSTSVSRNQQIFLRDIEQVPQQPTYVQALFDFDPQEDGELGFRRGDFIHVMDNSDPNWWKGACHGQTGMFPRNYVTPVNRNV

Question: For `NC(=O)C[C@@H]1NC(=O)C2(CCCCC2)NC(=O)[C@@H](CC(=O)O)[C@@H](c2ccc(CP(=O)(O)O)cc2)/C=C/C[C@@H](Cc2cccc3ccccc23)CNC1=O` [Compound 4], which IC50 (EGFR/GRB2 PPI) is on record?
Answer: The IC50 was 2 nM.

Question: With `NC(=O)C[C@@H]1NC(=O)C2(CCCCC2)NC(=O)C[C@@H](c2ccc(CP(=O)(O)O)cc2)/C=C/C[C@@H](Cc2cccc3ccccc23)CNC1=O` [Compound 3] as the compound, how does the “permeability through the artificial membrane (in words)” value [1] read?
Answer: The value was “poor permeability”.

Question: With `NC(=O)C[C@@H]1NC(=O)C2(CCCCC2)NC(=O)C[C@@H](c2ccc(CC(=O)O)cc2)/C=C/C[C@@H](Cc2cccc3ccccc23)CNC1=O` [Compound 7] as the compound, how does the “permeability through the artificial membrane (in words)” value [1] read?
Answer: Its value is “good permeability”.

Question: For `CC(=O)N[C@@H](Cc1ccc(OP(=O)(O)O)cc1)C(=O)NC1(C(=O)N[C@@H](CC(N)=O)C(=O)NCCCc2cccc3ccccc23)CCCCC1` [Compound 2], which “IC50 relative to compound 1” value (EGFR/GRB2 PPI) is on record?
Answer: Its value is “two orders of magnitude lower than 1”.

Question: Which Ki [2] does the source give for `COC(=O)Cc1ccc([C@H]2/C=C/C[C@@H](Cc3cccc4ccccc34)CNC(=O)[C@H](CC(N)=O)NC(=O)C3(CCCCC3)NC(=O)C2)cc1` [Compound 8] here?
Answer: The Ki was greater than 20000 nM.
